hERG protect – hERG rescue from dofetilide block, primary screen, cell-based, CHO-hERG, FluxOR thallium flux, dofetilide IC70; Voltage-gated inwardly rectifying potassium channel KCNH2 (Homo sapiens), Q12809; dofetilide IC70 present; activation (rescue from dofetilide block), less the hit threshold, % at 10 µM; actives 0.51% (n = 310,000);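 active means activation above the mean of controls blocked by dofetilide plus 5 SD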;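 further: thallium influx through hERG after potassium depolarization seen as dye fluorescence rise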
KCNK3 inh – human KCNK3 channel inhibitors, primary screen, CHO cells, FluxOR thallium flux, B-score; FluxOR fluorescence; stronger effect = lower value; B-score at 10 µM; actives 0.84% (n = 340,000);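 active means B-score under library mean minus 4 SD, starting fluorescence ratio at most library mean plus 5 SD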;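 further: more negative B-score means stronger inhibition of thallium flux through KCNK3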
Target sequence (O14649 whole entry, looked up): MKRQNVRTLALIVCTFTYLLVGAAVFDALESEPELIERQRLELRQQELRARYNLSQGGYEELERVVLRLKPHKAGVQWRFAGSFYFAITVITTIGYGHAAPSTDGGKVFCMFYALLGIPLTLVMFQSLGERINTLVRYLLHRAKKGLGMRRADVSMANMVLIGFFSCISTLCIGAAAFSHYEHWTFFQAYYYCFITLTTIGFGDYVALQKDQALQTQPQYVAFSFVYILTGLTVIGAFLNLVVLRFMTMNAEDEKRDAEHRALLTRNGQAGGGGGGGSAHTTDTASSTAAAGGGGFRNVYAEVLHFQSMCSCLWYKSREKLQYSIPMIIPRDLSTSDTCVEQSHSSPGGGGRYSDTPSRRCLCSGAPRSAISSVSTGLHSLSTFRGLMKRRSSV
KCNK9 inh – KCNK9 potassium channel inhibitors, primary screen, HEK293 cells, thallium flux; Potassium channel subfamily K member 9 (Homo sapiens), Q9NPC2; FluxOR thallium flux fluorescence; stronger effect = lower value; B-score at 10 µM; actives 1.2% (n = 310,000); AID 488922, 2010;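 active means ratio B-score over 3 SD below the library mean, with starting fluorescence within 5 SD of its mean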;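 further: negative B-score means less thallium flux so channel inhibition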
KCNQ1 act – potentiators or activators of KCNQ1 channel, primary screen, cell-based, thallium flux, high-throughput; B-score at 10 µM; actives 0.35% (n = 310,000); AID 2648, 2010; CHO-K1 KCNQ1, thallium flux FluxOR fluorescence; stronger effect = higher value;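 active means fluorescence ratio B-score, a plate-corrected score, at least three library SD, with initial intensity B-score within 5 SD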
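Assay system: CHO-K1 cells stably expressing KCNQ1. Medium: assay buffer for compound exposure, DMSO matched across wells. Timing: 37 °C overnight plating, 90-min dark dye load, 20-min compound pretreatment. Signal: kinetic FluxOR fluorescence, 10 s baseline plus 110 s post-stimulus.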
KCNQ1 inh – inhibitors of human KCNQ1 channel, primary screen, cell-based, thallium flux, high-throughput. CHO-K1 KCNQ1, FluxOR thallium flux fluorescence; stronger effect = higher value. Potassium voltage-gated channel subfamily KQT member 1 (Homo sapiens), P51787. actives 1.3% (n = 310,000). B-score at 10 µM;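 active means compounds whose thallium flux B-score, printed positive for inhibition, exceeds three library SD while starting fluorescence stays within three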;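 further: channel opened by potassium depolarization with thallium stimulus after 20 min compound exposure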
The depositor's hits bear a star; i = inactive; . = no result given. The list is not random: actives were taken first. Their share in the collection is about 3.1%.

SMILES	hERG protect	KCNK3 inh	KCNK9 inh	KCNQ1 act	KCNQ1 inh
CCn1cc(CCC(=O)NCc2cccc(OC)c2OC)c2ccccc21	6.4*	i	i	i	i
CCOc1ccc(C(=O)Nc2ccccc2C(=O)O)cc1	7.5*	i	i	i	i
O=C(c1ccc2c(c1)OCO2)C1CCCN(Cc2ccc3nsnc3c2)C1 (stereo not drawn)	-14	i	i	i	i
O=[N+]([O-])c1ccc2c(c1)C=C1CCCCC1(N1CCCCC1)O2 (stereo not drawn)	-8	i	-7.4*	i	i
Cc1cc(C)c(C)c(OCc2nc(-c3cccnc3)no2)c1	-15	i	i	i	i
Cc1c(C(=O)Nc2ccccc2)cnn1-c1ccccc1	-8	i	i	i	i
CCOC(=O)Cn1cc(Cl)cc(C(=O)Nc2ccccc2)c1=O	-2	i	i	i	i
COc1ccc(-c2nc(SC)n(S(=O)(=O)c3ccccc3)n2)cc1	-4	i	i	i	i
COc1ccc(NC(=O)c2ccc(COCC(F)(F)C(F)F)cc2)cc1	13*	i	i	i	i
CCOC(=O)N1CCN(C(=O)c2cc(COc3cccc(C(F)(F)F)c3)on2)CC1	-16	i	i	i	i
COc1cccc(CN(C)C(=O)c2ccc(OCC(=O)Nc3cccc(C(F)(F)F)c3)c(OC)c2)c1	-20	i	i	i	9*
O=C(COc1ccccc1Cl)N(Cc1cccs1)C1CCS(=O)(=O)C1 (stereo not drawn)	-5	i	i	i	i
CCN(c1ccc(NC(=O)c2ccc(Cl)nc2)cc1)C(C)C	5.9*	i	i	i	i
O=C(NCCCN1CCOCC1)/C(=C/c1cccnc1)NC(=O)c1ccccc1	-9	i	i	i	i
O=C(Cc1n[nH]c(=O)c2ccccc12)OCC(=O)c1ccc(OC(F)F)cc1OC(F)F	-10	i	i	i	i
Cn1nc(C(=O)NCc2ccc(F)cc2)cc1C(=O)NCc1ccc(F)cc1	.	i	.	.	.
CCCCOc1ccc(-c2nnn(C(C)C(=O)OCC)n2)cc1 (stereo not drawn)	-3	i	-7.2*	i	i
Cc1ccc(CNC(=O)CCS(=O)(=O)c2cccc3nsnc23)cc1	4.9*	i	i	i	i
O=C(O)CCCN1C(=O)/C(=C/c2cn(-c3ccccc3)nc2-c2cccs2)SC1=S	-26	i	i	i	i
Cc1cc(C)c2sc(NNC(=O)c3ccc(S(=O)(=O)N4CCc5ccccc5C4)cc3)nc2c1	-6	i	i	i	7*
CCn1c(Cc2ccccc2)nnc1SCC(=O)N1CCCC1=O	-11	i	i	i	i
CCOC(=O)C1=C(c2ccccc2)OC(N)=C(C#N)C1c1ccc(Br)s1 (stereo not drawn)	-12	i	-7.3*	i	i
Cc1ccc(NC(=O)COc2cccc(Oc3ccccc3)c2)cc1S(=O)(=O)N1CCOCC1	.	-8.8*	.	.	.
CCOC(=O)C1=C(c2ccccc2)OC(N)=C(C#N)C1c1ccc(Cl)s1 (stereo not drawn)	-6	i	-6.6*	i	i
c1ccc(Cn2nnnc2C(c2ccccc2)N2CCN(c3nc4ccccc4s3)CC2)cc1 (stereo not drawn)	-9	i	i	i	i
SMILES	hERG protect	KCNK3 inh	KCNK9 inh	KCNQ1 act	KCNQ1 inh
CCCCC1(Cc2cccc([N+](=O)[O-])c2)C(=O)N(c2ccccc2)N(c2ccccc2)C1=O	-7	i	i	i	6*
CCCCCCNC(=O)CNC(=S)N(Cc1cccs1)C1CCCCC1	-3	i	i	i	7*
COc1ccc(C(=O)C2CCCN(C(=O)c3cc(C)nc(C)n3)C2)cc1OC (stereo not drawn)	-1	i	i	i	i
COc1ccccc1NC(=O)N[C@@H](Cc1c[nH]c2ccccc12)C(=O)NN	-7	i	i	i	i
N#C/C(=C(/O)c1ccc2c(c1)OCO2)c1nc2cc(C(F)(F)F)ccc2s1	-8	i	i	i	11*
CC1CN(c2ccc([N+](=O)[O-])c(NCCOc3ccc(Cl)cc3)c2)CC(C)N1 (stereo not drawn)	-30	i	i	i	9*
CC(C)(C)N1CC(C(=O)Nc2ccc(C#N)cc2)CC1=O (stereo not drawn)	-4	i	i	i	i
COc1ccc(/C=C/C(=O)c2ccc(NC(=O)c3cccs3)cc2)cc1OC	8.9*	i	i	i	i
CCOC(=O)N1C2=NC(C(=O)OC)=C(C(=O)OC)[C@@H]3N(Cc4ccccc4)c4ccccc4[C@]23C[C@H]1C(=O)OC	0	.	-7.7*	i	i
O=C1OCC2=C1C(c1ccc(F)cc1)Sc1ccccc1N2 (stereo not drawn)	6.0*	i	i	i	i
O=C(NC(=S)Nc1cccnc1)c1cc2ccccc2o1	15*	i	i	23*	i
CC(=O)c1ccc(N2CCN(c3ncccn3)CC2)cc1	-1	i	i	i	i
Cc1ccc(NC(=O)c2cncc(Br)c2)c(O)c1	-7	i	i	i	i
CCC1C(c2ccccc2)N(C)C(c2ccccc2)CC1(O)c1ccccc1 (stereo not drawn)	-23	i	i	i	12*
Cc1cccc(CN2C(=O)/C(=C\c3ccc(C(=O)NCCN4CCOCC4)cc3)Sc3ccccc32)c1	-25	i	i	i	8*
CNc1nc(SC)nc2ccccc12	6.6*	i	i	i	i
COc1ccc(C(=O)NNC2CC(=O)N(Cc3ccc(Cl)cc3)C2=O)cc1OC (stereo not drawn)	-3	i	i	i	i
CCOC(=O)C1=NN(C(=O)c2ccc(OC)cc2)C(O)(c2ccc(Cl)cc2)C1 (stereo not drawn)	40*	i	i	56*	i
COC(=O)c1ccc(COC(=O)c2ccc(C)c(S(=O)(=O)N3CCCCC3)c2)cc1	.	-9.2*	.	.	.
N#CC(C(=O)NC1CC1)c1nc2ccccc2nc1N1CCN(C/C=C/c2ccccc2)CC1 (stereo not drawn)	-17	i	i	i	6*
CCn1c([N+](=O)[O-])nc2c1c(=O)[nH]c(=O)n2C	-13	i	i	i	i
Cc1ccc(-c2csc(NC(=O)c3ccccc3F)c2C(=O)O)cc1	-5	i	i	i	i
CCOc1ccc(S(=O)(=O)N(C)c2ccc(OCC(=O)Nc3nc4ccccc4s3)cc2)cc1	-7	i	i	i	8*
Clc1ccc2c(c1)C(N1CCNCC1)Cc1ccccc1S2 (stereo not drawn)	-23	i	i	i	6*
O=C(CSc1nnc(SCc2ccccc2)s1)N/N=C/C=C\c1ccco1	-5	i	i	i	i
